How the values were obtained:
786-0 = test: Cytotoxicity against human 786-0 cells at 10 uM after 48 hrs by MTT assay; type: functional; settings: 786-0, 48 h
How it was run: (§1)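 Single-dose screen on the NCI 60-cell-line panel, run to the Developmental Therapeutics Program protocol (one-dose mean graph). Each value is the growth percentage of treated cells against untreated control cells.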

[1] = Cytotoxicity against human H1299 cells at 10 uM after 48 hrs by MTT assay realtive to control; type: functional; settings: NCI-H1299, 48 h
How it was run: (§2)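 H1299 non-small-cell lung cells were kept in RPMI 1640 with 10% FBS and penicillin/streptomycin at 37 °C under 5% CO2. About 2 × 10^3 cells per well were pre-incubated for 24 h. Compound was added from freshly made DMSO solution diluted in complete medium and left for 48 h. MTT was then added for 4 h at 37 °C, followed by 20% SDS/50% DMF lysis buffer for 16 h at 37 °C, and absorbance read at 550 nm.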

NCI-H226 = test: Cytotoxicity against human NCI-H226 cells at 10 uM after 48 hrs by MTT assay; type: functional; settings: NCI-H226, 48 h; how it was run: as §1
HOP-92 = test: Cytotoxicity against human HOP92 cells at 10 uM after 48 hrs by MTT assay; type: functional; settings: HOP-92, 48 h; how it was run: as §1
[2] = Cytotoxicity against human TERT immortalized BJ1 cells at 100 uM after 48 hrs by MTT assay relative to control; type: cell-based, BJ
How it was run: (§3)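 hTERT-immortalized BJ1 fibroblasts were grown in DMEM with 10% FCS, 1 mM pyruvate and 4 mM […]. Cells (about 2 × 10^3 per well) were seeded and held 24 h at 37 °C. Compounds were freshly dissolved in DMSO, diluted into medium and left on the cells 48 h. MTT was added for 4 h, then SDS/DMF lysis buffer for 16 h. Absorbance was read at 550 nm and expressed relative to untreated cells (100%).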

OVCAR-5 = test: Cytotoxicity against human OVCAR5 cells at 10 uM after 48 hrs by MTT assay; type: functional; settings: OVCAR-5, 48 h; how it was run: as §1
OVCAR-3 = test: Cytotoxicity against human OVCAR-3 cells at 10 uM after 48 hrs by MTT assay; type: functional; settings: OVCAR-3, 48 h; how it was run: as §1
HCT-29 = test: Growth percent of human HCT29 cells at 10 uM after 48 hrs by MTT assay; settings: HCT-29, 48 h
SNB-75 = test: Cytotoxicity against human SNB75 cells at 10 uM after 48 hrs by MTT assay; type: functional; settings: SNB-75, 48 h, values are per cent of control
How it was run: (§4)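 Single-dose screen in the NCI 60-cell-line panel, run according to the Developmental Therapeutics Program protocol (one-dose mean graph). The result is the growth percentage of treated cells relative to untreated control cells.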

ACHN = test: Cytotoxicity against human ACHN cells at 10 uM after 48 hrs by MTT assay; type: functional; how it was run: as §1
[3] = Cytotoxicity against human H1299 cells at 100 uM after 48 hrs by MTT assay realtive to control; type: functional; settings: NCI-H1299, 48 h; how it was run: as §2
EKVX = test: Cytotoxicity against human EKVX cells at 10 uM after 48 hrs by MTT assay; type: functional; how it was run: as §1
UO-31 = test: Cytotoxicity against human UO31 cells at 10 uM after 48 hrs by MTT assay; type: functional; settings: UO-31, 48 h, values are per cent of control; how it was run: as §4
LOX IMVI = test: Cytotoxicity against human LOXIMVI cells at 10 uM after 48 hrs by MTT assay; type: functional; settings: values are per cent of control; how it was run: as §1
[4] = Cytotoxicity against human TERT immortalized BJ1 cells at 10 uM after 48 hrs by MTT assay relative to control; type: cell-based, BJ; how it was run: as §3
SK-MEL-5 = test: Cytotoxicity against human SK-MEL-5 cells at 10 uM after 48 hrs by MTT assay; type: functional; settings: SK-MEL-5, 48 h, values are per cent of control; how it was run: as §1
[5] = Cytotoxicity against human CAK1-1 cells at 10 uM after 48 hrs by MTT assay; type: functional; settings: CAK1-1, 48 h; how it was run: as §1
OVCAR-8 = test: Cytotoxicity against human OVCAR8 cells at 10 uM after 48 hrs by MTT assay; type: functional; settings: OVCAR-8, 48 h; how it was run: as §1
Malme-3M = test: Cytotoxicity against human MALME3M cells at 10 uM after 48 hrs by MTT assay; type: functional; settings: values are per cent of control; how it was run: as §1
NCI-H522 = test: Growth percent of human NCI-H522 cells at 10 uM after 48 hrs by MTT assay; settings: NCI-H522, 48 h
HCT-15 = test: Growth percent of human HCT15 cells at 10 uM after 48 hrs by MTT assay; settings: HCT-15, 48 h
OVCAR-4 = test: Cytotoxicity against human OVCAR4 cells at 10 uM after 48 hrs by MTT assay; type: functional; settings: OVCAR-4, 48 h; how it was run: as §1
BT-549 = test: Cytotoxicity against human BT549 cells at 10 uM after 48 hrs by MTT assay; type: functional; settings: BT-549, 48 h; how it was run: as §1
SF-539 = test: Cytotoxicity against human SF539 cells at 10 uM after 48 hrs by MTT assay; type: functional; settings: SF-539, 48 h, values are per cent of control; how it was run: as §1
M14 = test: Cytotoxicity against human M14 cells at 10 uM after 48 hrs by MTT assay; type: functional; settings: M14, 48 h, values are per cent of control; how it was run: as §1
DU-145 = test: Cytotoxicity against human DU145 cells at 10 uM after 48 hrs by MTT assay; type: functional; settings: DU-145, 48 h, values are per cent of control; how it was run: as §1
[6] = Cell viability of human H1299 cells at 1 uM after 48 hrs by MTT assay relative to control; settings: NCI-H1299, 48 h
SK-MEL-2 = test: Cytotoxicity against human SK-MEL-2 cells at 10 uM after 48 hrs by MTT assay; type: functional; settings: SK-MEL-2, 48 h, values are per cent of control; how it was run: as §1
HL-60 = test: Cytotoxicity against human HL60 cells at 10 uM after 48 hrs by MTT assay; type: functional; settings: HL-60, 48 h; how it was run: as §1
MDA-MB-435 = test: Cytotoxicity against human MDA-MB-435 cells at 10 uM after 48 hrs by MTT assay; type: functional; settings: MDA-MB-435, 48 h; how it was run: as §1
HCT-116 = test: Growth percent of human HCT116 cells at 10 uM after 48 hrs by MTT assay; settings: HCT-116, 48 h
KM12 = test: Cytotoxicity against human KM12 cells at 10 uM after 48 hrs by MTT assay; type: functional; settings: KM12, 48 h; how it was run: as §1
[7] = molecular target: Telomerase reverse transcriptase (Homo sapiens, UniProt O14746); test: Effect on human TERT expressed in BJ1 cells at 1 uM after 24 hrs by SEAP assay realtive to control; settings: BJ
Sequence of Telomerase reverse transcriptase (O14746 whole entry): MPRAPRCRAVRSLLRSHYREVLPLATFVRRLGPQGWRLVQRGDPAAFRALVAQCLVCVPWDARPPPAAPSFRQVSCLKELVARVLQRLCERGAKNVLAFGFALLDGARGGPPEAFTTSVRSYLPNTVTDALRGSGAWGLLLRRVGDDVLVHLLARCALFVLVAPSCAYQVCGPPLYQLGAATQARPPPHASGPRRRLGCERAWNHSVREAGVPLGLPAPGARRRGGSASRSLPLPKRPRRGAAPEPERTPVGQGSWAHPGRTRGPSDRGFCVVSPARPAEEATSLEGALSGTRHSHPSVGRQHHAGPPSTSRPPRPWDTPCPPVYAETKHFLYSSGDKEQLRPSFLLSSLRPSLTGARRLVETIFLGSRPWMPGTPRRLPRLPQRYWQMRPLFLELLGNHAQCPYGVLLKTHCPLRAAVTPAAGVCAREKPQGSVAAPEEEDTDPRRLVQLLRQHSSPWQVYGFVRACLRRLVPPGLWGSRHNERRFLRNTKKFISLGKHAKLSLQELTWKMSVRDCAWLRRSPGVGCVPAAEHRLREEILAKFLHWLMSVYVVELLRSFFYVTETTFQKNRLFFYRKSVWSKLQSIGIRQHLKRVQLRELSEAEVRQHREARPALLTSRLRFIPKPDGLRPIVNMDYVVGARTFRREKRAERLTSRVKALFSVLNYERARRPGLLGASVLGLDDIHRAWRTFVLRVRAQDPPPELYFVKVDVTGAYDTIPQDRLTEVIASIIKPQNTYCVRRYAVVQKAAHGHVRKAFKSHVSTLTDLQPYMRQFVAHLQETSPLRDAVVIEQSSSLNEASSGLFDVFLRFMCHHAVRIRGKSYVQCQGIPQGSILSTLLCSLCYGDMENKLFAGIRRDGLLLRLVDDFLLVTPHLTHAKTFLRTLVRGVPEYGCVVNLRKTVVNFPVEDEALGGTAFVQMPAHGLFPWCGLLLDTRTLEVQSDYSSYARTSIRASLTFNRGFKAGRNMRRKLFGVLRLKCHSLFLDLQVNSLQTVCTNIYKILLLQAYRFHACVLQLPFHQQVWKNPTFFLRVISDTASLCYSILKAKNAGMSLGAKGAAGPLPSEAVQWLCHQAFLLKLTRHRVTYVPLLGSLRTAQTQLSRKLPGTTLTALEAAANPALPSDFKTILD

Row | Compound | growth percent at 10 µM (786-0) [%] | viability at 10 µM [1] [%] | growth percent at 10 µM (HOP-92) [%] | viability at 48 h, 100 µM [2] [%] | growth percent at 10 µM (OVCAR-5) [%] | growth percent at 10 µM (OVCAR-3) [%] | growth percent at 10 µM (HCT-29) [%] | growth, % of control at 10 µM (SNB-75) [%] | growth percent at 10 µM (ACHN) [%] | viability at 100 µM [3] [%] | growth percent at 10 µM (EKVX) [%] | growth, % of control at 10 µM (UO-31) [%] | growth, % of control at 10 µM (LOX IMVI) [%] | viability at 48 h, 10 µM [4] [%] | growth, % of control at 10 µM (SK-MEL-5) [%] | growth percent at 10 µM [5] [%] | growth percent at 10 µM (OVCAR-8) [%] | growth, % of control at 10 µM (Malme-3M) [%] | growth percent at 10 µM (NCI-H522) [%] | growth percent at 10 µM (HCT-15) [%] | further results
1 | O=C1c2ccc(NC(=O)C3CC3)cc2C(=O)c2cc(NC(=O)C3CC3)ccc21 | 94.9 | 36 | 86.2 | 47 | 112 | 103 | 106 | 89.2 | 86.7 | 43 | 94.3 | 95.5 | 90.3 | 44 | 75.7 | 88.4 | 94.3 | 91.8 | 89.4 | 86.3 | growth percent at 10 µM (NCI-H226): 101%; growth percent at 10 µM (OVCAR-4): 97.5%; growth percent at 10 µM (BT-549): 92.5%; growth, % of control at 10 µM (SF-539): 93.2%; growth, % of control at 10 µM (M14): 98.9%; growth, % of control at 10 µM (DU-145): 98.8%; cell viability at 1 µM [6]: 46%; growth, % of control at 10 µM (SK-MEL-2): 16.9%; growth percent at 10 µM (HL-60): 62.5%; growth percent at 10 µM (MDA-MB-435): 97.3%; growth percent at 10 µM (HCT-116): 87.1%; growth percent at 10 µM (KM12): 92.7%
2 | CN(C)CC(=O)Nc1ccc2c(c1)C(=O)c1cc(NC(=O)CN(C)C)ccc1C2=O | 68.6 | 55 | 56.1 | 39 | 73.2 | 43.6 | 11.7 | 76.1 | 66.4 | 15 | 102 | -82.5 | -52.3 | 45 | 82.6 | 59.3 | 32.3 | 96.2 | 61.8 | 16.3 | growth percent at 10 µM (NCI-H226): 89.1%; growth percent at 10 µM (OVCAR-4): 45.7%; growth percent at 10 µM (BT-549): 85.4%; growth, % of control at 10 µM (SF-539): -3.72%; growth, % of control at 10 µM (M14): 75%; growth, % of control at 10 µM (DU-145): 78.7%; cell viability at 1 µM [6]: 92%; growth, % of control at 10 µM (SK-MEL-2): -30.4%; growth percent at 10 µM (HL-60): -65%; residual activity [7]: 96%; growth percent at 10 µM (MDA-MB-435): 68.4%; growth percent at 10 µM (HCT-116): 19.1%; growth, % of control at 10 µM (KM12; values are per cent of control): 67%
3 | O=C(CCN1CCCC1)Nc1ccc2c(c1)C(=O)c1cc(NC(=O)CCN3CCCC3)ccc1C2=O | 40.5 | 54 | 7.04 | 39 | 18.8 | 36.9 | 19.5 | 77.5 | 29.6 | 12 | 58.7 | 5.27 | 30.7 | 68 | 56.9 | 55.5 | 19.6 | 47 | 29.2 | 56.1 | growth percent at 10 µM (NCI-H226): 41.1%; growth percent at 10 µM (OVCAR-4): 49.8%; growth percent at 10 µM (BT-549): 76.9%; growth, % of control at 10 µM (SF-539): 33.8%; growth, % of control at 10 µM (M14): 53.9%; growth, % of control at 10 µM (DU-145): 29.5%; cell viability at 1 µM [6]: 87%; growth, % of control at 10 µM (SK-MEL-2): -45.2%; growth percent at 10 µM (HL-60): 85.8%; growth percent at 10 µM (MDA-MB-435): 68.8%; growth percent at 10 µM (HCT-116): 10.5%; growth percent at 10 µM (KM12): 32.5%
4 | CC(=O)Nc1ccc2c(c1)C(=O)c1cc(NC(C)=O)ccc1C2=O | 97.7 | 83 | 101 | 91 | 102 | 111 | 107 | 107 | 96.9 | 55 | 95.3 | 96.4 | 99 | 91 | 109 | 105 | 99.8 | 111 | 93.6 | 93.9 | growth percent at 10 µM (OVCAR-4): 104%; growth percent at 10 µM (BT-549): 93.3%; growth, % of control at 10 µM (SF-539): 103%; growth, % of control at 10 µM (M14): 105%; growth, % of control at 10 µM (DU-145): 117%; cell viability at 1 µM [6]: 117%; growth, % of control at 10 µM (SK-MEL-2): 30.1%; growth percent at 10 µM (HL-60): 38.7%; residual activity [7]: 123%; growth percent at 10 µM (MDA-MB-435): 109%; growth percent at 10 µM (HCT-116): 102%; growth percent at 10 µM (KM12): 106%
